Laboratory results published in ChEMBL document CHEMBL1126557, “Novel antiasthmatic agents with dual activities of thromboxane A2 synthetase inhibition and bronchodilation. 2. 4-(3-Pyridyl)-1(2H)-phthalazinones” (J Med Chem, 1993).
pIC50: −log10 of the molar value.

How the values were obtained:
Cavia porcellus [1] = experiment: Tested in vivo for anaphylactic bronchoconstriction in OA sensitized guinea pig at intraduodenal dose of 10 mg/kg for 30 min; assay type: functional; details: Lung, 0.5 h
How it was run: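 Male Hartley guinea pigs (300–400 g) sensitized by ip and sc injection of 50 mg ovalbumin 15 days earlier. Anesthetized with pentobarbital 35 mg/kg ip, insufflation pressure recorded. Compound 10 mg/kg intraduodenal 30 min before challenge with OA aerosol (10 mg/mL, 10 s, ultrasonic nebulizer) through a by-passed ventilatory system. Reported as % inhibition.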

[2] = molecular target: T1, Thromboxane-A synthase (Rattus norvegicus) (UniProt P49430); experiment: Tested ex vivo against TXA2 production in rat serum at 1 hr after peroral dose of 30 mg/kg and anesthetized with ether; assay type: functional, organism-based; design: dose 30 mg/kg
T1 sequence (whole entry): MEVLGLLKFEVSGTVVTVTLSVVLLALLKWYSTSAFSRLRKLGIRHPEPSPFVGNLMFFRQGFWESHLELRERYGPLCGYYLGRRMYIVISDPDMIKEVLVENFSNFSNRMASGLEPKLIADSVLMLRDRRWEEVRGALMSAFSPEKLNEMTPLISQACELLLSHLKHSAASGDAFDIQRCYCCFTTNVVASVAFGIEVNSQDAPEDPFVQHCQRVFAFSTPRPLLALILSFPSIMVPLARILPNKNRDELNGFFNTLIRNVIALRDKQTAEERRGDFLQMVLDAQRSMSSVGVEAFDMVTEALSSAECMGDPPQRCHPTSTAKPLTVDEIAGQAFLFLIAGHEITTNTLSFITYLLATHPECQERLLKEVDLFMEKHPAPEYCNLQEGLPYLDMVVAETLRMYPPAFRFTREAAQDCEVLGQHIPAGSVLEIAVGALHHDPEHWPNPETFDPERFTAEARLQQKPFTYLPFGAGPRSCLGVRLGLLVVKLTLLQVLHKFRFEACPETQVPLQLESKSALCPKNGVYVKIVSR
How it was run: (§1)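 Male SD rats (240–260 g), fasted 20 h, dosed orally with compound in 0.5% carboxymethylcellulose or vehicle alone. At 1 h, ether anesthesia and 2 mL cardiac blood taken and clotted at 37 °C for 90 min.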

Cavia porcellus [3] = species: Cavia porcellus; experiment: In vitro inhibitory effect on the spasmogen-contracted guinea pig tracheal strips in presence of histamine; assay type: functional; details: Trachea
How it was run: (§2)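 Tracheal strips in oxygenated Krebs-Henseleit, preincubated 60 min with indomethacin (3 μM) to remove spontaneous tone, resting tension 1 g. Contraction induced by acetylcholine (10^-5 M final) or histamine (10^-4 M final), with indomethacin present. Compound added cumulatively […]. […] IC50 taken from the concentration-response curve.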

Cavia porcellus [4] = experiment: Tested in vivo for spasmogen inhalation induced collapse in conscious guinea pig in presence of acetylcholine (0.2%); assay type: functional
How it was run: (§3)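 Male guinea pigs (400–500 g), conscious, dosed orally with compound or vehicle, then placed in chambers. At 1 h, exposed for 9 min to spasmogen aerosol (acetylcholine 0.2% or histamine 0.03%). Time to collapse recorded; no collapse within 9 min counted as full protection. ≥3 doses tested. RD100 is the oral dose prolonging collapse time by 100 s over vehicle.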

Cavia porcellus [5] = experiment: Tested in vivo for histamine-induced bronchoconstriction in guinea pig at intraduodenal dose of 60 mg/kg; assay type: functional
How it was run: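 Male Dunkin-Hartley guinea pigs under ip pentobarbital (35 mg/kg), jugular vein and trachea cannulated, ventilated at 10 mL/kg, 60 strokes/min; insufflation pressure recorded by transducer. Histamine (1–5 μg/kg iv) repeated every 10 min until the control response was reproducible. Drug given intraduodenally through a catheter 30 min before histamine challenge.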

Cavia porcellus [6] = species: Cavia porcellus; experiment: In vitro inhibitory effect on the spasmogen-contracted guinea pig tracheal strips in presence of acetylcholine; assay type: functional; details: Trachea; how it was run: as §2
Cavia porcellus [7] = species: Cavia porcellus; experiment: In vitro inhibitory effect on the contraction of guinea pig tracheal strips was examined for spontaneous contraction; assay type: functional; details: Trachea
Cavia porcellus [8] = experiment: Tested in vivo for spasmogen inhalation induced collapse in conscious guinea pig in presence of histamine (0.03%); assay type: functional; how it was run: as §3
Cavia porcellus [9] = experiment: In vivo inhibitory effect on airway constriction induced by histamine 2-5 micro g/kg iv at 1 min after 10 mg/kg iv dose of compound; assay type: functional
How it was run: (§4)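 Male Dunkin-Hartley guinea pigs anesthetized with pentobarbital 35 mg/kg ip, jugular vein and trachea cannulated, ventilated at 10 mL/kg, 60 strokes/min. Insufflation pressure recorded. Histamine 2–5 μg/kg iv repeated every 10 min until a reproducible control response. Compound 10 mg/kg iv 1 min before the next challenge.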

Thromboxane-A synthase [10] = molecular target: T2, Thromboxane-A synthase (Rattus norvegicus, UniProt P49430); experiment: Tested in vitro against TXA2 synthetase inhibitory activity in rat platelet
T2 sequence (P49430 whole entry): T1 sequence (whole entry)
How it was run: (§5)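 Citrated human or rat blood centrifuged to platelet-rich plasma and platelets resuspended in Krebs-Henseleit at 1×10^8 cells/mL. Used for TXB2 production.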

Cavia porcellus [11] = experiment: Tested in vivo for histamine-induced bronchoconstriction in guinea pig at intraduodenal dose of 10 mg/kg for 30 min; assay type: functional; details: 0.5 h
How it was run: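 Anesthetized, ventilated guinea pigs (pentobarbital 35 mg/kg ip) with insufflation pressure recorded. Histamine 2–5 μg/kg iv given repeatedly until a reproducible response. Compound 10 mg/kg injected into the duodenum through a catheter 30 min before histamine challenge. Expressed as % inhibition of the control response.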

[12] = system: Thromboxane-A synthase (Oryctolagus cuniculus); experiment: Tested in vitro against rabbit thromboxane A2 synthetase (TXA2) at 1 uM
Cavia porcellus [13] = experiment: In vivo inhibitory effect on airway constriction induced by histamine 2-5 ug/kg iv at 1 min after 10 mg/kg iv dose of compound; assay type: functional; how it was run: as §4
Cavia porcellus [14] = species: Cavia porcellus; experiment: In vitro bronchodilatory activity in guinea pig isolated tracheal strips; assay type: functional; details: Trachea
Thromboxane-A synthase [15] = molecular target: T3, Thromboxane-A synthase (Homo sapiens, UniProt P24557); experiment: Tested in vitro against TXA2 synthetase inhibitory activity in human microsome
T3 sequence (P24557 whole entry): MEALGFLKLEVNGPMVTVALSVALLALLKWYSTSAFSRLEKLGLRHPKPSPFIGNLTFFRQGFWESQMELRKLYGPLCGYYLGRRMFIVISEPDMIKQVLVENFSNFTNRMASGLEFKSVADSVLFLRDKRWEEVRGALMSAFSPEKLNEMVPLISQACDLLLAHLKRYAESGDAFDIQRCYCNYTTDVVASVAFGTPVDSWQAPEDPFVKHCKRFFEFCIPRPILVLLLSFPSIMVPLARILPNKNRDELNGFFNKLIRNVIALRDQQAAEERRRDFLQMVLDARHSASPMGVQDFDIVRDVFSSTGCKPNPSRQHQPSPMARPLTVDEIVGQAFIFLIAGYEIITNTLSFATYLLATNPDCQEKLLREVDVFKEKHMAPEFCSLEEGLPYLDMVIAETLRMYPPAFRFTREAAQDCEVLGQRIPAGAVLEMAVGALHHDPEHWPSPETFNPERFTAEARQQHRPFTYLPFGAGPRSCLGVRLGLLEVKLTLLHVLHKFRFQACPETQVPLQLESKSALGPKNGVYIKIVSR
How it was run: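 Commercial human platelet microsomes. Preincubated with compound for 3 min at 25 °C in Tris-HCl 15 mM, NaCl 140 mM, glucose 10 mM, pH 7.6. Arachidonic acid 1–3 μM added, then 3 min at 25 °C. Stopped by chilling and acidifying to pH 3 with HCl, centrifuged, supernatant TXB2 measured by RIA.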

Rattus norvegicus [16] = experiment: Tested ex vivo against serum TXB2 production at 1 hr after oral dose of 3 mg/kg of drug to rat; assay type: functional; how it was run: as §1
Thromboxane-A synthase [17] = molecular target: T3, Thromboxane-A synthase; experiment: Tested in vitro against TXA2 synthetase inhibitory activity in human whole blood; assay type: tissue-based
How it was run: (§6)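 Non-anticoagulated human or rat blood split into 0.5-mL aliquots, each with one drug concentration or vehicle. Vortexed, then clotted 60 min at 37 °C. Serum deproteinized with EtOH and TXB2 measured by RIA. % inhibition against control.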

Thromboxane-A synthase [18] = molecular target: T3, Thromboxane-A synthase; experiment: Tested in vitro against TXA2 synthetase inhibitory activity in human platelet; how it was run: as §5
Thromboxane-A synthase [19] = molecular target: T2, Thromboxane-A synthase; experiment: Tested in vitro against TXA2 synthetase inhibitory activity in rat whole blood; assay type: tissue-based; how it was run: as §6
Rattus norvegicus [20] = experiment: Tested ex vivo against serum TXB2 production at 1 hr after oral dose of 30 mg/kg of drug to rat; assay type: functional; how it was run: as §1

| inhibition [2] [%] | pIC50 (Cavia porcellus [3]) | pIC50 (Cavia porcellus [6]) | pIC50 (Cavia porcellus [7]) | pIC50 (Thromboxane-A synthase [10]) | inhibition [12] [%] | pIC50 (Cavia porcellus [14]) | pIC50 (Thromboxane-A synthase [15]) | pIC50 (Thromboxane-A synthase [17]) | pIC50 (Thromboxane-A synthase [18]) | pIC50 (Thromboxane-A synthase [19]) | SMILES | inhibition in vivo at 10 mg/kg (Cavia porcellus [1]) [%] | RD100 (Cavia porcellus [4]) [mg/kg] | inhibition in vivo at 60 mg/kg (Cavia porcellus [5]) [%] | RD100 (Cavia porcellus [8]) [mg/kg] | inhibition in vivo at 10 mg/kg (Cavia porcellus [9]) [%] | inhibition in vivo at 10 mg/kg (Cavia porcellus [11]) [%] | inhibition in vivo at 10 mg/kg (Cavia porcellus [13]) [%] | inhibition in vivo at 3 mg/kg (Rattus norvegicus [16]) [%] | inhibition in vivo at 30 mg/kg (Rattus norvegicus [20]) [%] |
| --- | --- | --- | --- | --- | --- | --- | --- | --- | --- | --- | --- | --- | --- | --- | --- | --- | --- | --- | --- | --- |
| 92 | 4.34 | 4.24 | 5.80 | 5.89 | 87 | 5.88 | 5.80 | 5.64 | 4.55 | 5.77 | CCn1nc(-c2cccnc2)c2ccccc2c1=O | 71 | 3.8 |  | 6.5 |  | 72 | 100 | 66 | 92 |
| 83 | 4.55 | 4.34 | 5.74 | 6.52 |  | 5.80 | 5.41 | 5.06 | 6.30 | 5.48 | Cn1nc(-c2cncs2)c2ccccc2c1=O | 61 | 6.6 |  | 11.2 |  | 68 |  | 50 | 83 |

| SMILES | inhibition [2] [%] | pIC50 (Cavia porcellus [3]) | pIC50 (Cavia porcellus [6]) | pIC50 (Cavia porcellus [7]) | pIC50 (Thromboxane-A synthase [10]) | inhibition [12] [%] | pIC50 (Cavia porcellus [14]) | pIC50 (Thromboxane-A synthase [15]) | pIC50 (Thromboxane-A synthase [17]) | pIC50 (Thromboxane-A synthase [18]) | pIC50 (Thromboxane-A synthase [19]) | inhibition in vivo at 10 mg/kg (Cavia porcellus [1]) [%] | RD100 (Cavia porcellus [4]) [mg/kg] | inhibition in vivo at 60 mg/kg (Cavia porcellus [5]) [%] | RD100 (Cavia porcellus [8]) [mg/kg] | inhibition in vivo at 10 mg/kg (Cavia porcellus [9]) [%] | inhibition in vivo at 10 mg/kg (Cavia porcellus [11]) [%] | inhibition in vivo at 10 mg/kg (Cavia porcellus [13]) [%] | inhibition in vivo at 3 mg/kg (Rattus norvegicus [16]) [%] | inhibition in vivo at 30 mg/kg (Rattus norvegicus [20]) [%] |
| --- | --- | --- | --- | --- | --- | --- | --- | --- | --- | --- | --- | --- | --- | --- | --- | --- | --- | --- | --- | --- |
| Cn1c(=O)c2[nH]cnc2n(C)c1=O.Cn1c(=O)c2[nH]cnc2n(C)c1=O.NCCN [AMINOPHYLLINE] | 0 | 3.49 | 3.52 | 4.36 |  |  |  |  |  |  |  | 42 | 66 | 87 | >60 | 86 |  |  |  |  |
